HEK293 NFkB inh: inhibitors of the PMA/ionomycin-induced NF-kB reporter in HEK293 cells; actives 0.21% (n = 62,000); HEK-293 NF-kB luciferase reporter, luminescence; inhibition, % at 3 µM;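 active = inhibition above the mean of all tested compounds plus 3 SD, cut at about 40% in these data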
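Signal: luciferase luminescence; Material: HEK-293 cells with stable firefly luciferase reporter driven by four HIV NF-kB elements; Probe or stimulus: PMA with ionomycin; Replication: tested once; Times: 1 h compound pretreatment, then 16 h stimulation at 37 °C, 5% CO2; Benchmarks: DMSO and 10 µM reference inhibitor; Evaluation: per-plate % inhibition versus controls.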
M1 ag: M1 muscarinic receptor agonism. CHO-M1 cells, Fluo-4 calcium fluorescence, agonist mode; hits give high values. B-score at 10 µM. actives 3% (n = 64,000). AID 626;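 active = fluorescence rise, raw or as B-score row- and column-corrected plate score, outside the 99.7% band of its plate's samples, either direction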
Jurkat tox 60K: cytotoxic compounds reducing Jurkat cell viability. Jurkat E6.1 viability, ATP luminescence, 48 h. inhibition, % at 4 µM. actives 1.2% (n = 56,000). AID 463;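 active = inhibition above the mean inhibition of all tested compounds plus 3 SD, cut at about 28% in these data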
M1 antag: M1 muscarinic receptor (rat) antagonism | CHO-M1 cells, Fluo-4 calcium, ACh EC80 antagonist mode; hits give low values | B-score at 10 µM | actives 3.4% (n = 64,000);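 active = calcium fluorescence response, raw or row-and-column corrected B-score, differing from the plate sample mean either way at a set confidence level, mostly lower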
Target sequence (P08482 whole entry, looked up): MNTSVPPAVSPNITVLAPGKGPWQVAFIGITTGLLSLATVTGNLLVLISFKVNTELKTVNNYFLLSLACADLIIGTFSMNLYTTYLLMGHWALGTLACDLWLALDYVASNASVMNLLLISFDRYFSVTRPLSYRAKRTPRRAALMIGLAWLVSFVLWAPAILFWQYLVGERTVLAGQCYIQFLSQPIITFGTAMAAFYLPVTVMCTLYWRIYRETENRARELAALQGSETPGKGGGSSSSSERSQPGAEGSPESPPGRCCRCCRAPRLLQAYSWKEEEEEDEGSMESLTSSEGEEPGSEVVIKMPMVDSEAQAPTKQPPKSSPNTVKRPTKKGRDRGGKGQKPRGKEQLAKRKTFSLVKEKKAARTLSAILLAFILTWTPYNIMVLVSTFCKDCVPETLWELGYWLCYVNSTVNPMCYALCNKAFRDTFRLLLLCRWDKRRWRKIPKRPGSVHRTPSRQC
D1 allo mod: allosteric modulators of human D1 dopamine receptor. AID 641. HEK293 D1, CRE-luciferase, dopamine EC30 potentiation; actives deviate in either direction. B-score at 10 µM. P21728. actives 5.9% (n = 58,000);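 active = luminescence count or its row- and column-corrected plate score outside the 99.7% band of the plate's sample wells, on either side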
Htt clearance: compounds clearing mutant huntingtin protein; HeLa Exon1htt(103Q)mCFP, aggregate imaging; zero = plate's median compound well; inhibition, % at 1.5 µM; actives 0.42% (n = 47,000); AID 853;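 active = inhibition of aggregate fluorescence above about 70%, also judged a hit by eye on the cell image, limit read from the data, passing the limit was not always enough; inconclusive = no rule stated for this call; inactive = not judged a hit on image review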;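 also: cells exposed to compound for three days before fixation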
D1 PAM confirm: D1 receptor (human) allosteric modulation, confirmed | shares compounds with D1 allo mod | actives 88% (n = 2,200) | HEK293 D1 CRE-luciferase, dopamine EC30 potentiation; hits give high values | luminescence at 10 µM | AID 642;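 active = luminescence in either of two replicates above the same-plate mean plus 3 SD of the low-dose dopamine control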
D1 ag no DA: secondary test of D1 modulators: activity without dopamine; shares compounds with D1 allo mod; HEK293 D1 CRE-luciferase, luminescence, no dopamine; hits give high values; luminescence at 10 µM; actives 0.8% (n = 1,900); AID 646; in the data active = luminescence above about 3900
Isoprot counter: counter-screen for D1 modulators: isoproterenol response in HEK293 cells; shares compounds with D1 allo mod; HEK293 D1 CRE-luciferase, isoproterenol EC30 counter-screen; hits give high values; luminescence at 10 µM; actives 63% (n = 2,200); AID 647;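 active = luminescence in either replicate above plate mean of wells with a partly effective reference agonist dose plus 3 SD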;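 also: isoproterenol raises cAMP through native beta-adrenoceptor Gs so signal bypasses D1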
Numbers stand for hits; – = inactive; ? = inconclusive; · = no result given. Most compounds without a hit are left out; they make up all but 9.5% or so of the library.

SMILES | HEK293 NFkB inh | M1 ag | Jurkat tox 60K | M1 antag | D1 allo mod | Htt clearance | D1 PAM confirm | D1 ag no DA | Isoprot counter
O=C(NCCN1CCN(c2ccccc2)CC1)C1CCN(S(=O)(=O)N2CCOCC2)CC1 | – | – | – | – | – | – | · | · | ·
O=C(CCCSc1nc2ccccc2s1)NC1=NCCS1 | – | – | – | – | · | – | · | · | ·
COC(=O)C(C)Sc1nc2c(c(=O)[nH]c(=O)n2C)n1CCCc1ccccc1 (stereo unspecified) | – | – | – | – | 4.7 | – | 8864 | – | 3828
COc1ccc(S(=O)(=O)N(CC(=O)N2CCOCC2)Cc2ccccc2)cc1C | · | · | · | · | · | – | · | · | ·
O=C(Nc1nnc(-c2ccccc2)o1)c1nc2ccccc2s1 | – | – | – | – | – | · | · | · | ·
CC1CC(=O)C2=C(C1)Nc1ccccc1N(C(=O)COc1ccccc1)C2c1ccco1 (stereo unspecified) | – | – | – | – | 14 | · | – | – | –
COc1ccccc1NC(=O)N(Cc1ccc2c(c1)OCO2)Cc1nc2ccccc2c(=O)[nH]1 | – | – | – | – | 4.9 | – | 5620 | – | –
c1cncc(-c2nnc3sc(-c4ccco4)nn23)c1 | · | – | · | – | – | · | · | · | ·
N=c1sc2ccccc2n1-c1ccccc1 | – | – | · | – | 21 | – | 9268 | – | 3348
CC1C(=O)CCN(C(C)(C)C)C1C (stereo unspecified) | · | · | · | · | · | – | · | · | ·
COc1cc2c(=O)n(Cc3ccco3)c(=O)n(CC(=O)c3ccc(Br)cc3)c2cc1OC | – | – | – | – | – | · | · | · | ·
Cn1c(NC(=O)c2cccc(C(F)(F)F)c2)cc(=O)n(C)c1=O | – | – | – | – | 7 | · | 17760 | – | 3820
COC(=O)c1[nH]c2cccc(C)c2c1NC(=O)CN1CCN(C(=O)c2ccco2)CC1 | – | – | – | – | – | – | · | · | ·
CC(C)Nc1nc(NC(C)C)nc(N(C#N)CCOc2ccc(Cl)cc2Cl)n1 | · | · | · | · | · | – | · | · | ·
COc1cc(-c2nn3c(-c4ccccc4)nnc3s2)cc(OC)c1OC | – | – | – | – | 3.3 | – | 14804 | – | 5412
Clc1ccc(CSc2nnc(-c3cccnc3)o2)cc1 | · | · | · | · | · | – | · | · | ·
O=c1[nH]c2cc3c(cc2cc1C(c1nnnn1CC1CCCO1)N1CCCCCC1)OCCO3 (stereo unspecified) | · | · | · | · | · | – | · | · | ·
O=C1C(Cl)=C(NCC2CCCO2)C(=O)N1C1CCCCC1 (stereo unspecified) | – | – | – | – | 4.4 | – | 8656 | – | –
COc1ccc(C(=O)N2CCN(S(=O)(=O)c3ccc(C)cc3C)CC2)cc1OC | – | – | – | – | 4.7 | · | 10368 | – | 4316
CCN(CC)c1ncccc1C(=O)NCc1cccs1 | – | – | – | – | 7.6 | – | 13524 | – | 3428
CCOC(=O)NCCc1ccc(OC)cc1 | – | – | – | – | 3.8 | · | 8468 | – | –
COC(=O)c1ccc(OCCn2cnc3ccccc3c2=O)cc1 | – | – | – | – | 5.2 | · | 9464 | – | –
Cn1c(=O)n(CC(=O)O)c(=O)c2c1nc1n2CCS1 | – | – | – | – | 5.7 | – | – | – | –
C=C(C)C(=O)OC1(C(F)(F)F)Oc2cc(C)ccc2NC1=O (stereo unspecified) | · | · | · | · | · | – | · | · | ·
CCn1nccc1C(=O)Nc1cc(Cl)ccc1Cl | – | – | – | – | 2.3 | – | 7456 | – | 3260
SMILES | HEK293 NFkB inh | M1 ag | Jurkat tox 60K | M1 antag | D1 allo mod | Htt clearance | D1 PAM confirm | D1 ag no DA | Isoprot counter
O=S(=O)(Nc1cccc(-c2nc3cccnc3s2)c1)c1ccc2c(c1)OCCO2 | – | – | – | – | 4.6 | · | 8604 | – | –
Cc1sc2ncn(CC(=O)OC(C)C(=O)NC(C)(C)C)c(=O)c2c1C (stereo unspecified) | – | – | · | – | – | · | · | · | ·
Cc1cccc(Cn2c(N(C)Cc3ccccc3)nc3c2c(=O)[nH]c(=O)n3C)c1 | – | – | – | – | 8 | · | 19408 | – | 6232
Cn1c(=O)oc2cc(S(=O)(=O)NCCN3CCCCCC3)ccc21 | – | – | – | – | · | – | · | · | ·
COc1ccccc1-c1nc(-c2cccc(C)c2)no1 | – | – | – | – | – | – | · | · | ·
COCCNC(=O)C(C)OC(=O)c1cc2occc2n1C (stereo unspecified) | – | – | – | – | – | · | · | · | ·
COC(=O)c1ccccc1NC(=O)CN1CCN(C(=O)c2ccco2)CC1 | – | – | – | – | 3.2 | – | – | – | –
COc1ccc(C(=O)CSc2nc3nc(C)cc(C)n3n2)cc1OC | – | – | – | – | 11 | – | 20980 | – | 6480
Cc1nc(CSc2nnc3scc(-c4ccc(Cl)cc4)n23)cs1 | – | – | · | – | 13 | – | 18280 | · | 3640
NC(=O)C1CCN(c2nc(C3CC3)nc3c2nnn3Cc2ccccc2)CC1 | – | – | – | – | 15 | · | 24680 | – | 5164
O=C(Nc1cc(C(F)(F)F)ccc1N1CCCCC1)c1cccc([N+](=O)[O-])c1 | · | · | · | · | · | – | · | · | ·
O=C(Nc1ccccc1)N(O)c1ccc(Cl)cc1 | – | – | – | – | – | · | · | · | ·
CCCCNC(=O)c1cc(-c2ccc(OC)c(OC)c2)on1 | – | – | – | – | 3.4 | – | 9084 | – | –
Nc1nc(CSc2ccccn2)nc(Nc2ccccc2)n1 | – | – | · | – | 3.6 | – | 10684 | · | 2924
C=C1C(C(=O)N2CCOCC2)C1C(=O)N1CCOCC1 (stereo unspecified) | – | – | – | – | – | · | · | · | ·
N#Cc1c(-c2cccs2)cc(-c2ccccn2)nc1N | – | · | – | · | 5.6 | – | 10756 | – | 3144
C(=N\C(/N=C/c1ccco1)c1ccco1)/c1ccco1 | – | – | – | – | 8.8 | · | 17580 | – | –
CCCCn1c(=N)n(CC(O)COc2ccc(C)cc2)c2ccccc21 (stereo unspecified) | – | – | – | – | – | – | · | · | ·
COc1ccc(CNC(=O)c2ccc(NC(=O)C3CCCO3)cc2)cc1 (stereo unspecified) | – | – | · | – | – | · | · | · | ·
CCOc1ccc(C(=O)Nc2cccc(-c3nc4cccnc4o3)c2)cc1Cl | – | · | – | · | · | – | · | · | ·
O=C(CC1CCS(=O)(=O)C1)Nc1ccc[nH]c1=O (stereo unspecified) | – | – | – | – | – | – | · | · | ·
COc1ccc(C2=NOC(C(=O)Nc3ccc(C)cc3)C2)cc1OC (stereo unspecified) | – | – | – | – | 21 | – | 20008 | – | 6560
COc1ccc(-c2cc(C(=O)N(C)Cc3ccccc3)no2)cc1OC | – | – | – | – | 17 | · | 18128 | · | 6364

Screening data (PubChem)
